Values belong to the compound of their own block, whether it stands above or below them. Activity calls are given as the source filed them. No cut-off for these calls is given here.
Legend:
[1] = system: Mus musculus; assay: Evaluated in vivo for their ability to decrease plasma glucose levels in diabetic C57BL/KsJ ob/ob mouse at a dose 100 mg/kg/day, **p indicates <0.01; format: functional
Method in brief: (§1)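 Mice dosed orally once daily for 4 days; plasma glucose and insulin measured and expressed as percent change versus a vehicle-treated group (mean ± SE, 4-6 mice/group). NS is generally less than -15% change. Significance is versus vehicle-treated mice.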

[2] = system: Mus musculus; assay: Evaluated for their ability to decrease plasma insulin levels in mouse at a dose 100 mg/kg/day, **p indicates <0.01; format: functional
Method in brief: (§2)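 Diabetic db/db or ob/ob mice dosed orally once daily for 4 days. Plasma glucose and insulin reported as percent change from a vehicle-treated group. 4-6 mice per group. Significance set at p < 0.05 or p < 0.01 versus vehicle; NS means generally less than -15% change.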

[3] = biological target: T1, Tyrosine-protein phosphatase non-receptor type 1 (Rattus norvegicus, UniProt P20417); assay: Inhibition of PTPase activity in rat hepatic membrane at a concentration of 50 uM using pNPP as the substrate; format: cell membranes, Liver
T1 sequence (P20417 whole entry): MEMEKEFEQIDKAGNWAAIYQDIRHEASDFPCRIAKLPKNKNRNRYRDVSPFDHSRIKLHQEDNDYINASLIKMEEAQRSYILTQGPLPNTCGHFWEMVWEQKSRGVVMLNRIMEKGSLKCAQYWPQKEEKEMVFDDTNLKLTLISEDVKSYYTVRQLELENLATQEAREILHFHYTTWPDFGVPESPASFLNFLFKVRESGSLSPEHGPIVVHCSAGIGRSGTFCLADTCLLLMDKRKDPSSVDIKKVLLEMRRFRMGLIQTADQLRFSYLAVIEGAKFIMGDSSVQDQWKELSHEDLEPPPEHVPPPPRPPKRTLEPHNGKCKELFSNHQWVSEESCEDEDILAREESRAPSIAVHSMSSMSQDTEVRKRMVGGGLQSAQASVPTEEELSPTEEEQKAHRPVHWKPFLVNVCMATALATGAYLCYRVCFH
Method in brief: (§3)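 Liver membranes from male Sprague-Dawley rats (100-150 g), about 30 µg protein per well. Preincubated 10 min at 37 °C with compound in 1.25% DMSO in 50 mM HEPES pH 7.4. Then 6.33 mM pNPP for 30 min at 37 °C, stopped with NaOH. p-Nitrophenol read at 410 nm. Run in triplicate. Reported as percent of untreated control.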

[4] = biological target: T2, Tyrosine-protein phosphatase non-receptor type 1 (Rattus norvegicus) (UniProt P20417); assay: Inhibition of PTPase activity using recombinant r-PTP1B as the enzyme and IR-triphosphopeptide as substrate at 50 uM
T2 sequence (whole entry): T1 sequence (P20417 whole entry)
Method in brief: (§4)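 Rat recombinant PTP1B in 33 mM TRIS-HCl, 2 mM EDTA, 50 mM β-mercaptoethanol, pH 7.4 (about 1000-2000 nmol/min/mg). Preincubated 10 min at 37 °C with or without compound in HEPES buffer pH 7.4. Released phosphate read by malachite green-ammonium molybdate at 650 nm against a phosphate standard. Quadruplicates. IC50 by four-parameter logistic fit.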

[5] = system: Mus musculus; assay: Evaluated in vivo for their ability to decrease plasma glucose levels in diabetic C57BL/KsJ db/db mouse at a dose 100 mg/kg/day.,*p indicates <0.05; format: functional; method in brief: as §1
[6] = biological target: T3, Tyrosine-protein phosphatase non-receptor type 1 (Mus musculus) (UniProt P35821); assay: In vivo ability to decrease plasma glucose levels in diabetic C57BL/KsJ ob/ob mouse at a dose 100 mg/kg/day; format: functional, organism-based; method in brief: as §2
T3 sequence (whole entry): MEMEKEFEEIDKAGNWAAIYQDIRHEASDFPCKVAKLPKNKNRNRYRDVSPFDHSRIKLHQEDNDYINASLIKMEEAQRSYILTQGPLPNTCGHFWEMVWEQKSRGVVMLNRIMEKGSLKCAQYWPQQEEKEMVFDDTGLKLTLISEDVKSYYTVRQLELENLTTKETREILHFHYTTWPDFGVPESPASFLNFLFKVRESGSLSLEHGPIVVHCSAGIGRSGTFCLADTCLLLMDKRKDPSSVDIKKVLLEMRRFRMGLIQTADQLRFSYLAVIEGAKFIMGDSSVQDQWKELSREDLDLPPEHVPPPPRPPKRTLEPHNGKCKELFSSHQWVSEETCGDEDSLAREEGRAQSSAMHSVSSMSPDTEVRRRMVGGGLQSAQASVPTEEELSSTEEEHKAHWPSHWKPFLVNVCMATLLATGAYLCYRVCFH

[7] = biological target: T2, Tyrosine-protein phosphatase non-receptor type 1 (Rattus norvegicus); assay: Inhibition of PTPase (PTP1B) activity in rat hepatic membrane at 50 uM concentration, using pNPP as the substrate; format: cell membranes; details: Liver; method in brief: as §3
[8] = biological target: T1, Tyrosine-protein phosphatase non-receptor type 1; assay: Inhibition of PTPase activity using recombinant r-PTP1B and IR-triphosphopeptide as substrate; ND is no data.; method in brief: as §4
[9] = biological target: T3, Tyrosine-protein phosphatase non-receptor type 1 (Mus musculus); assay: Ability to decrease plasma insulin levels in mouse at a dose 100 mg/kg/day; format: functional, organism-based; method in brief: as §2
[10] = system: Mus musculus; assay: Evaluated in vivo for their ability to decrease plasma glucose levels in diabetic C57BL/KsJ db/db mouse at a dose 100 mg/kg/day; NS is non significant; format: functional, organism-based; method in brief: as §2
[11] = biological target: T1, Tyrosine-protein phosphatase non-receptor type 1; assay: Inhibition of PTPase activity using recombinant r-PTP1B as the enzyme and IR-triphosphopeptide as substrate; method in brief: as §4
[12] = system: Mus musculus; assay: Evaluated for their ability to decrease plasma insulin levels in mouse at a dose 100 mg/kg/day.; format: functional; method in brief: as §1
[13] = system: Mus musculus; assay: Evaluated in vivo for their ability to decrease plasma glucose levels in diabetic C57BL/KsJ ob/ob mouse at a dose 100 mg/kg/day.; format: functional; method in brief: as §1
[14] = system: Mus musculus; assay: Evaluated for their ability to decrease plasma insulin levels in mouse at a dose 100 mg/kg/day,**p indicates <0.01; format: functional; method in brief: as §1
[15] = system: Mus musculus; assay: Evaluated in vivo for their ability to decrease plasma glucose levels in diabetic C57BL/KsJ db/db mouse at a dose 100 mg/kg/day. *p indicates <0.05; format: functional; method in brief: as §1
[16] = biological target: T2, Tyrosine-protein phosphatase non-receptor type 1 (Rattus norvegicus); assay: Inhibition of PTPase activity using recombinant r-PTP1B as the enzyme and IR-triphosphopeptide as substrate at 10 uM
Method in brief: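 Recombinant rat PTP1B (human 321-aa form assayed the same way), activity about 1000-2000 nmol/min/mg, preincubated with compound for 10 min at 37 °C in HEPES pH 7.4. The reaction is started with 50 µM triphosphorylated insulin receptor 1142-1153 dodecapeptide and run 30 min at 37 °C. Released phosphate read by malachite green-molybdate at 650 nm, in quadruplicate. Result is percent inhibition versus control.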

[17] = biological target: T4, Tyrosine-protein phosphatase non-receptor type 1 (Homo sapiens, UniProt P18031); assay: Concentration required to inhibit PTPase activity, recombinant Protein Tyrosine Phosphatase 1b as the enzyme; method in brief: as §4
T4 sequence (P18031 whole entry): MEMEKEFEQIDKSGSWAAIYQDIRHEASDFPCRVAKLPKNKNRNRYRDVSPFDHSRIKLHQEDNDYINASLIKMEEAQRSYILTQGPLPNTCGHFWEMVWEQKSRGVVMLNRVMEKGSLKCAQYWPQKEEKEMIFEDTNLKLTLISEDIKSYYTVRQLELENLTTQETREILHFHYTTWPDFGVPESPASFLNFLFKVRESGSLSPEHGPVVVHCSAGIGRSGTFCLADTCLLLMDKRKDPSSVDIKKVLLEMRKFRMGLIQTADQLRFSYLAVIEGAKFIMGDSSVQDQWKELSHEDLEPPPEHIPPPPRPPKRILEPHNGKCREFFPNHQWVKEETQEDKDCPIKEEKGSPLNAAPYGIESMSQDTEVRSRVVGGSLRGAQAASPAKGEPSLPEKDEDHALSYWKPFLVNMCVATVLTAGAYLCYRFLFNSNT

[18] = system: Mus musculus; assay: Evaluated in vivo for their ability to decrease plasma glucose levels in diabetic C57BL/KsJ db/db mouse at a dose 100 mg/kg/day, *p indicates <0.05; format: functional; method in brief: as §1
[19] = biological target: T1, Tyrosine-protein phosphatase non-receptor type 1; assay: Inhibition of PTPase activity using recombinant Protein-tyrosine phosphatase 1B and IR-triphosphopeptide as substrate; ND is no data.

Inhibition % [3]: 28%
inhibition [4]: 1.2%
Compound: Cc1oc(-c2ccc(C(F)(F)F)cc2)nc1COc1cccc(/C(=C/Cn2oc(=O)[nH]c2=O)c2ccc(F)cc2)c1
Decrease [1]: 34%
Decrease [2]: 38%

Decrease [6]: Not significant
inhibition [7]: 58%
IC50 [8]: Not significant
Decrease [9]: Not significant
Compound: CC/C(=C\c1cccc(OCc2nc(-c3ccc(C(F)(F)F)cc3)oc2C)c1)n1oc(=O)[nH]c1=O
Decrease [5]: 24%

Decrease [6]: Not significant
inhibition [7]: 63%
IC50 [11]: 1600 nM
Decrease [9]: Not significant
Compound: C/C(=C\Cn1oc(=O)[nH]c1=O)c1ccc(OCCc2nc(-c3ccc(C(F)(F)F)cc3)oc2C)cc1
Decrease [10]: inactive

IC50 [11]: 300 nM
Compound: C/C(=C\Cn1oc(=O)[nH]c1=O)c1cccc(OCc2nc(-c3ccc(C(F)(F)F)cc3)oc2-c2ccccc2)c1
Decrease [12]: 30%
Decrease [13]: 25%

Compound: Cc1oc(-c2ccc(C(F)(F)F)cc2)nc1COc1cccc(C#CC(C)n2oc(=O)[nH]c2=O)c1 (configuration not stated)
Decrease [14]: 91%
Decrease [15]: 30%
Decrease [1]: 32%
inhibition [7]: 56%
inhibition [16]: 47%

inhibition [7]: 31%
IC50 [17]: 48000 nM
Compound: CCCC/C(=C\Cn1oc(=O)n(CC(=O)O)c1=O)c1cccc(OCc2cc(Cl)cc(Cl)c2)c1

IC50 [19]: Not significant
Compound: C/C(=C\Cn1oc(=O)[nH]c1=O)c1cccc(OCc2nc(-c3ccccc3)oc2C)c1 (stereo in doubt; 67)
Decrease [1]: 30%
Decrease [18]: 28%
Decrease [2]: 75%

Decrease [6]: Not significant
inhibition [7]: 49%
IC50 [8]: Not significant
Decrease [9]: Not significant
Compound: Cc1oc(-c2ccc(C(F)(F)F)cc2)nc1COc1cccc(/C=C/Cn2oc(=O)[nH]c2=O)c1
Decrease [10]: inactive

Inhibition % [3]: 33%
IC50 [11]: 2700 nM
Compound: CCCCc1oc2ccccc2c1COc1cccc(/C(C)=C/Cn2oc(=O)[nH]c2=O)c1

inhibition [7]: 76%
IC50 [17]: 370 nM
Compound: CCCC/C(=C\Cn1oc(=O)[nH]c1=O)c1cccc(OCc2nc(-c3ccc(C(F)(F)F)cc3)oc2-c2ccccc2)c1

Decrease [6]: Not significant
inhibition [7]: 27%
IC50 [11]: 46000 nM
Decrease [9]: Not significant
Compound: C/C(=C\CC1OC(=O)NC1=O)c1cccc(OCc2nc(-c3ccc(OC(F)(F)F)cc3)oc2C)c1 (configuration not stated)
Decrease [15]: 40%

— ChEMBL document CHEMBL1132971, “New azolidinediones as inhibitors of protein tyrosine phosphatase 1B with antihyperglycemic properties” (J Med Chem, 2000)
